The source made the active and inactive calls. No cut-off for these calls is given here.
Key:
[1] = system: Protobothrops elegans; test: Percent inhibition of hyaluronidase from Trimeresurus elegans venom; set-up: concentration or dose not given beside the values; settings: concentration not given here
[2] = target: T1, Basic phospholipase A2 PLA-A (Trimeresurus flavoviridis, UniProt P59264); test: In vitro inhibitory concentration against phospholipase A2 of Trimeresurus flavoviridis venom; set-up: species or system Protobothrops flavoviridis
T1 sequence (P59264 whole entry): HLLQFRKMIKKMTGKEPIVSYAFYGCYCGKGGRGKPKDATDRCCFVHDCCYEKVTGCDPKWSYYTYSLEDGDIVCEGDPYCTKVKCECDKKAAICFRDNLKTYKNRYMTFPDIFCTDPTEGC

[3] = system: Naja naja; test: Percent inhibition of hyaluronidase from Naja naja naja venom; NI = No inhibition
[4] = target: T2, Basic phospholipase A2 1 (Naja melanoleuca, UniProt P00599); test: In vitro inhibitory concentration against phospholipase A2 of Naja melanoleuca venom
T2 sequence (P00599 whole entry): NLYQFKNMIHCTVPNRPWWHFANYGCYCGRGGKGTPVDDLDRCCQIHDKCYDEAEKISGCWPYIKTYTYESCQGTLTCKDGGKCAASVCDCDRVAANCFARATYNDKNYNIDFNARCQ

[5] = system: Daboia russelii russelii; test: Percent inhibition of hyaluronidase from Vipera russelli russelli venom; set-up: concentration or dose not given beside the values; settings: concentration not given here
[6] = target: Acidic phospholipase A2 EC-I (Echis carinatus, UniProt Q7T3S7); test: In vitro inhibitory concentration against phospholipase A2 of Echis carinatus venom
Chain of Acidic phospholipase A2 EC-I (Q7T3S7 17-136 limits assumed): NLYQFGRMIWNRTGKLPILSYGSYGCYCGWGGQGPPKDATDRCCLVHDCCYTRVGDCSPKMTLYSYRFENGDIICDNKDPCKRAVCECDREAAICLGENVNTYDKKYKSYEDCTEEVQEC

[7] = In vitro Inhibitory concentration against phospholipase A2 activity of synovial fluid; set-up: species or system Homo sapiens
[8] = system: Naja naja; test: Percent inhibition of hyaluronidase from Naja naja naja venom; set-up: concentration or dose not given beside the values; settings: concentration not given here
[9] = system: Mus musculus; test: Edema ratio expressed as weight of edematous leg to 100/weight of normal leg in mice upon injection of 300 uM compound preincubated with 1 ug phospholipase A2 of Synovial fluid at 37 C for 1 hr into the mice foot pads; assay type: functional
In short: (§1)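 Each PLA2 enzyme (1 µg) was preincubated with compound (300 µM) at 37 °C for 1 h, then injected into the right hind footpad of mice (22–24 g) in saline. The left footpad received saline as control. After 45 min the mice were killed, and both legs were cut at the ankle and weighed. Edema ratio = edematous leg weight × 100 / normal leg weight. Results given as mean SD (n = 4); Student's t test, P < 0.05.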

[10] = system: Mus musculus; test: Edema ratio expressed as weight of edematous leg to 100/weight of normal leg in mice upon injection of 300 uM compound pre-incubated with 1 ug phospholipase A2 of Echis carinatus at 37 C for 1 h into the mice foot pads; assay type: functional; in short: as §1
[11] = system: Mus musculus; test: Edema ratio expressed as weight of edematous leg to 100/weight of normal leg in mice upon injection of 300 uM compound preincubated with 1 ug phospholipase A2 of Trimeresurus flavoviridis at 37 C for 1 hr into the mice foot pads; assay type: functional; in short: as §1
[12] = system: Mus musculus; test: Edema ratio expressed as weight of edematous leg to 100/weight of normal leg in mice upon injection of 300 uM compound pre-incubated with 1 ug phospholipase A2 of Naja melanoleuca at 37 degree C for 1 h into mice foot pads; assay type: functional; in short: as §1
[13] = system: Naja melanoleuca; test: Percent inhibition of hyaluronidase from Naja melanoleuca venom; NI = No inhibition
[14] = system: Daboia russelii russelii; test: Percent inhibition of hyaluronidase from Vipera russelli russelli venom; NI = No inhibition
[15] = system: Protobothrops elegans; test: Percent inhibition of hyaluronidase from Trimeresurus elegans venom; NI = No inhibition

SMILES	inhibition [1] [%]	IC50 [2] [µM]	inhibition [3]	IC50 [4] [µM]	inhibition [5] [%]	IC50 [6] [µM]	IC50 [7] [µM]	inhibition [8] [%]	Ratio [9]	Ratio [10]	Ratio [11]	Ratio [12]	inhibition [13]	inhibition [14]	inhibition [15]
Cc1cc(C(=O)c2cccc(Cl)c2Cl)ccc1OC(=O)c1ccccc1	33.1	89	inactive	132	26.2	112	156	–	–	–	–	–	–	–	–
Cc1ccc(OC(=O)c2cccc(Cl)c2)c(C(=O)c2cccc(Cl)c2)c1	92.5	2.5	–	2.9	87.8	2.3	2.5	89.3	101	101	102	101	–	–	–
C[C@H]1[C@H](C)CC[C@]2(C(=O)O)CC[C@]3(C)C(=CC[C@@H]4[C@@]5(C)CC[C@H](O)C(C)(C)[C@@H]5CC[C@]43C)[C@H]12 [URSOLIC ACID]	–	–	–	2.9	–	2.3	–	–	–	–	–	–	–	–	–
Cc1ccc(C(=O)Oc2ccc(C)cc2C(=O)c2ccc(C)cc2)cc1	76.8	108	–	57	46	96	123	69.3	–	–	–	103	inactive	–	–
O=C(Oc1ccc(Cl)cc1C(=O)c1cccc(Cl)c1Cl)c1ccccc1	76.8	46	–	53	71.6	40	32	85.3	102	103	105	104	–	–	–
Cc1ccc(OC(=O)c2ccccc2C)c(C(=O)c2ccccc2C)c1	42.4	139	–	98	–	105	86	58.7	106	–	–	102	–	inactive	–
Cc1ccc(C(=O)Oc2ccc(C(=O)c3ccccc3C)cc2C)cc1	48.9	75	–	73	36.9	87	56	42.4	101	–	–	–	–	–	–
Cc1ccc(OC(=O)c2ccccc2)c(C(=O)c2ccccc2)c1	–	69	–	60	28.2	94	46	13.9	109	–	105	–	inactive	–	inactive
